Values after ≈ are worked out from the molar mass of the structure shown.
Tests used:
Type in all cases: functional
Staphylococcus aureus [1] = assay: Antibacterial activity against quinoline-susceptible methicillin-resistant Staphylococcus aureus by agar dilution method
Summary of the method: (§1)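 Read-out is the minimum inhibitory concentration (MIC), found by a conventional agar dilution procedure.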

Staphylococcus aureus [2] = assay: Antibacterial activity against quinoline-intermediate methicillin-resistant Staphylococcus aureus by agar dilution method; summary of the method: as §1
Staphylococcus aureus [3] = assay: Antibacterial activity against quinoline-resistant methicillin-resistant Staphylococcus aureus by agar dilution method; summary of the method: as §1
Enterococcus faecalis = assay: Antibacterial activity against Enterococcus faecalis by agar dilution method
Summary of the method: (§2)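 Read-out is the minimum inhibitory concentration (MIC), determined by a conventional agar dilution procedure against a panel of Gram-positive and Gram-negative bacteria.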

Streptococcus pneumoniae = assay: Antibacterial activity against Streptococcus pneumoniae by agar dilution method; summary of the method: as §2
Moraxella catarrhalis = assay: Antibacterial activity against Moraxella catarrhalis by agar dilution method; summary of the method: as §2
Haemophilus influenzae = assay: Antibacterial activity against Haemophilus influenzae by agar dilution method; summary of the method: as §2
Escherichia coli [4] = assay: Antibacterial activity against Escherichia coli without AcrAB efflux system by agar dilution method
Escherichia coli [5] = assay: Antibacterial activity against Escherichia coli with AcrAB efflux system by agar dilution method
Pseudomonas aeruginosa = assay: Antibacterial activity against Pseudomonas aeruginosa by agar dilution method; summary of the method: as §2

Row | Structure (SMILES) | MIC (Staphylococcus aureus [1]) | MIC (Staphylococcus aureus [2]) | MIC (Staphylococcus aureus [3]) | MIC (Enterococcus faecalis) | MIC (Streptococcus pneumoniae) | MIC (Moraxella catarrhalis) | MIC (Haemophilus influenzae) | MIC (Escherichia coli [4]) | MIC (Escherichia coli [5]) | MIC (Pseudomonas aeruginosa)
1 | Cc1ccc(NC2CN(c3c(F)cc4c(=O)c(C(=O)O)cn(C5CC5)c4c3F)C2)cc1 | 0.031 µg/mL (≈ 0.0729 µM) | 0.5 µg/mL (≈ 1.18 µM) | 16 µg/mL (≈ 37.6 µM) | 0.5 µg/mL (≈ 1.18 µM) | 0.5 µg/mL (≈ 1.18 µM) | 0.031 µg/mL (≈ 0.0729 µM) | ≤ 0.008 µg/mL | 0.063 µg/mL (≈ 0.148 µM) | 0.5 µg/mL (≈ 1.18 µM) | 16 µg/mL (≈ 37.6 µM)
2 | O=C(O)c1cn(C2CC2)c2c(F)c(N3CC(Sc4nc5ccccc5o4)C3)c(F)cc2c1=O | 1 µg/mL (≈ 2.13 µM) | 2 µg/mL (≈ 4.26 µM) | 32 µg/mL (≈ 68.2 µM) | 2 µg/mL (≈ 4.26 µM) | 2 µg/mL (≈ 4.26 µM) | 0.5 µg/mL (≈ 1.07 µM) | 0.5 µg/mL (≈ 1.07 µM) | 8 µg/mL (≈ 17 µM) | 8 µg/mL (≈ 17 µM) | > 32 µg/mL
3 | CCOC(=O)c1ccc(NC2CN(c3c(F)cc4c(=O)c(C(=O)O)cn(C5CC5)c4c3F)C2)cc1 | 0.031 µg/mL (≈ 0.0641 µM) | 1 µg/mL (≈ 2.07 µM) | > 16 µg/mL | 2 µg/mL (≈ 4.14 µM) | 0.125 µg/mL (≈ 0.259 µM) | 0.125 µg/mL (≈ 0.259 µM) | ≤ 0.008 µg/mL | 0.25 µg/mL (≈ 0.517 µM) | 2 µg/mL (≈ 4.14 µM) | > 16 µg/mL
4 | O=C(O)c1cn(C2CC2)c2c(F)c(N3CC(Sc4nc5ccccc5s4)C3)c(F)cc2c1=O | 1 µg/mL (≈ 2.06 µM) | 4 µg/mL (≈ 8.24 µM) | 32 µg/mL (≈ 65.9 µM) | 4 µg/mL (≈ 8.24 µM) | 4 µg/mL (≈ 8.24 µM) | 0.5 µg/mL (≈ 1.03 µM) | 0.5 µg/mL (≈ 1.03 µM) | 8 µg/mL (≈ 16.5 µM) | 8 µg/mL (≈ 16.5 µM) | > 32 µg/mL
5 | Cn1cnnc1SC1CN(c2c(F)cc3c(=O)c(C(=O)O)cn(C4CC4)c3c2F)C1 | 0.25 µg/mL (≈ 0.577 µM) | 4 µg/mL (≈ 9.23 µM) | > 16 µg/mL | 1 µg/mL (≈ 2.31 µM) | 2 µg/mL (≈ 4.61 µM) | 0.123 µg/mL (≈ 0.284 µM) | ≤ 0.008 µg/mL | 0.25 µg/mL (≈ 0.577 µM) | 1 µg/mL (≈ 2.31 µM) | 8 µg/mL (≈ 18.5 µM)
6 | O=C(O)c1cn(C2CC2)c2cc(N3CCNCC3)c(F)cc2c1=O [CIPROFLOXACIN] | 1 µg/mL (≈ 3.02 µM) | – | > 64 µg/mL | 2 µg/mL (≈ 6.04 µM) | 4 µg/mL (≈ 12.1 µM) | 0.063 µg/mL (≈ 0.19 µM) | ≤ 0.008 µg/mL | ≤ 0.008 µg/mL | ≤ 0.008 µg/mL | –
7 | COc1c(N2CCNC(C)C2)c(F)cc2c(=O)c(C(=O)O)cn(C3CC3)c12 (stereo not given) [GATIFLOXACIN] | 0.25 µg/mL (≈ 0.666 µM) | 2 µg/mL (≈ 5.33 µM) | > 128 µg/mL | 1 µg/mL (≈ 2.66 µM) | 0.5 µg/mL (≈ 1.33 µM) | 0.063 µg/mL (≈ 0.168 µM) | ≤ 0.008 µg/mL | 0.063 µg/mL (≈ 0.168 µM) | 0.063 µg/mL (≈ 0.168 µM) | 1 µg/mL (≈ 2.66 µM)
8 | C[C@H]1COc2c(N3CCN(C)CC3)c(F)cc3c(=O)c(C(=O)O)cn1c23.C[C@H]1COc2c(N3CCN(C)CC3)c(F)cc3c(=O)c(C(=O)O)cn1c23.O [LEVOFLOXACIN] | 0.5 µg/mL | 4 µg/mL | > 128 µg/mL | 2 µg/mL | – | 0.063 µg/mL | ≤ 0.008 µg/mL | – | – | 0.5 µg/mL

From ChEMBL document CHEMBL1146325, “Synthesis and antibacterial activities of new quinolone derivatives utilizing 1-azabicyclo[1.1.0]butane” (2007)
